Active and inactive are the calls of the source. The calls are words filed in the database; no cut-off is given here.
How the values were obtained:
[1] = Inhibition of beta-catenin-dependent canonical Wnt3A pathway in human HEK293T cells at 1 uM by luciferase reporter gene assay; type: cell-based; settings: HEK-293T
How it was run: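 HEK293T cells transiently co-transfected with Super(8x)TOPflash (TCF-firefly luciferase), TK-Renilla luciferase for normalization, and a Wnt3A-expressing vector to activate the pathway. Compounds tested at a single concentration of 1 μM, alongside untreated and DMSO vehicle controls. Firefly signal normalized to Renilla.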

[2] = Inhibition of beta-catenin-dependent canonical Wnt3 pathway in human HEK293T cells by luciferase reporter gene assay; type: cell-based; settings: HEK-293T
[3] = test system: H9; assay: Cardiogenic activity in human H9 cells after 14 days by MYH6-mCherry reporter gene assay relative to 4-[(1R,2S,6R,7S)-3,5-dioxo-4-azatricyclo[5.2.1.0~2,6~]dec-8-en-4-yl]-N-quinolin-8-ylbenzamide; type: functional
How it was run: (§1)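 hESC embryoid bodies grown to day 4, dissociated to single cells and plated in 384-well format with serial compound dilutions. At day 10 switched to serum-free medium with T3. At day 14 moved to PBS and imaged for red fluorescence. Total area and intensity of the MYH6-mCherry reporter were quantified per well and expressed as percent cardiogenesis, with the reference set to 100% at its maximum.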

[4] = test system: HEK-293T; assay: Cytotoxicity against human HEK293T cells at 0.2 to 20 uM after 24 hrs by alamar blue assay; type: cell-based
[5] = test system: HEK-293T; assay: Inhibition of human recombinant TGFbeta2-induced Smad signaling in HEK293T cells at 0.01 to 5 uM by luciferase reporter gene assay; type: cell-based
How it was run: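 HEK293T cells carrying a SMAD response element reporter were stimulated with human recombinant TGFβ2. Compounds were incubated at 0.01, 0.1, 1 and 5 μM. Percent inhibition of the SMAD response was calculated relative to DMSO vehicle controls.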

[6] = test system: H9; assay: Cardiogenic activity in human H9 cells at < 0.15 uM after 14 days by MYH6-mCherry reporter gene assay relative to 4-[(1R,2S,6R,7S)-3,5-dioxo-4-azatricyclo[5.2.1.0~2,6~]dec-8-en-4-yl]-N-quinolin-8-ylbenzamide; type: functional, cell-based; how it was run: as §1
[7] = Chemical stability in phosphate buffer pH 7.4 at 10 uM after 30 hrs by HPLC analysis; type: physicochemical; settings: pH 7.4, 30 h
How it was run: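 Degradation followed by HPLC, and half-life determined where degradation occurred.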

[8] = test system: Embryonic stem cell; assay: Cardiogenic activity in human embryonic stem cells at 50 uM by MYH6 reporter gene assay relative to control; type: functional, cell-based

| Compound | IC50 [2] [nM] | inhibition [1] [%] | Activity [3] | further results |
| --- | --- | --- | --- | --- |
| O=C1[C@@H]2[C@@H]3CC[C@@H](C3)[C@@H]2C(=O)N1[C@H]1CC[C@H](C(=O)Nc2cccc3ncccc23)CC1 | 604 | 68 | – | – |
| CN(C)c1ccc(NC(=O)c2ccc(N3C(=O)[C@@H]4[C@@H]5CC[C@@H](C5)[C@@H]4C3=O)cc2)cc1 | – | 25 | – | – |
| Cc1cc(/C=C/c2ccc3cc(N(C)C)ccc3[n+]2C)c(C)n1-c1ccccc1 | – | – | – | Activity [4]: Toxic |
| O=C(Nc1cccc2cccnc12)c1cccc(N2C(=O)[C@@H]3[C@@H]4CC[C@@H](C4)[C@@H]3C2=O)c1 | – | 0 | – | – |
| O=C1[C@@H]2[C@@H]3CC[C@@H](C3)[C@@H]2C(=O)N1c1ccc2c(c1)C(=O)N(c1cccc3cccnc13)C2=O | – | 15 | – | – |
| O=C1[C@@H]2[C@@H]3CC[C@@H](C3)[C@@H]2C(=O)N1[C@H]1CC[C@H](C(=O)Nc2ccnc3ccccc23)CC1 | 109 | 90 | – | – |
| O=C1[C@@H]2[C@@H]3CC[C@@H](C3)[C@@H]2C(=O)N1[C@H]1CC[C@H](C(=O)Nc2ccccn2)CC1 | 109 | 82 | 3% | – |
| O=C1[C@@H]2[C@@H]3CC[C@@H](C3)[C@@H]2C(=O)N1c1ccc(CNc2cccc3cccnc23)cc1 | – | 45 | – | – |
| COc1ccc(NC(=O)c2ccc(N3C(=O)[C@@H]4[C@@H]5CC[C@@H](C5)[C@@H]4C3=O)cc2)cc1 | – | 50 | – | – |
| O=C1[C@@H]2[C@@H]3CC[C@@H](C3)[C@@H]2C(=O)N1[C@H]1CC[C@@H](C(=O)Nc2cccc3cccnc23)CC1 | 57 | 90 | Dose-dependent effect | Activity ([3]; record 2): 65% |
| CC(=O)c1ccc(NC(=O)c2ccc(N3C(=O)[C@@H]4[C@@H]5CC[C@@H](C5)[C@@H]4C3=O)cc2)cc1 | – | 41 | – | – |
| O=C1[C@@H]2[C@@H]3CC[C@@H](C3)[C@@H]2C(=O)N1[C@H]1CC[C@H](C(=O)Nc2cccnc2)CC1 | 120 | 89 | 15% | Stability [7]: Stable; inhibition [5]: < 20% |
| O=C(Nc1cccc2cccnc12)c1ccc(N2C(=O)[C@@H]3[C@@H]4CC[C@@H](C4)[C@@H]3C2=O)o1 | – | 0 | – | – |
| O=C1c2ccccc2-c2cccc(NC(=O)[C@H]3CC[C@H](N4C(=O)[C@@H]5[C@@H]6CC[C@@H](C6)[C@@H]5C4=O)CC3)c21 | 194 | 88 | Dose-dependent effect | Activity ([3]; record 2): 104% |
| O=C(Nc1cccc2cccnc12)c1ccc(N2C(=O)[C@@H]3[C@H](C2=O)[C@@H]2C=C[C@H]3C2)cc1 | – | – | Dose-dependent effect | Stability [7]: Stable; inhibition [5]: < 20%; Activity [4]: Non-toxic |
| O=C1[C@@H]2[C@@H]3CC[C@@H](C3)[C@@H]2C(=O)N1[C@H]1CC[C@H](C(=O)Nc2cccnc2Cl)CC1 | 169 | 13 | Dose-dependent effect | Activity ([3]; record 2): 56% |
| O=C(Nc1ccccc1O)c1ccc(N2C(=O)[C@@H]3[C@@H]4CC[C@@H](C4)[C@@H]3C2=O)cc1 | – | 33 | – | – |
| O=C1[C@@H]2[C@@H]3CC[C@@H](C3)[C@@H]2C(=O)N1[C@H]1CC[C@H](C(=O)Nc2cccc3cccnc23)CC1 | 4 | 89 | 145% | Activity [6]: Active; inhibition [5]: < 20% |

Second part, led by results:

| IC50 [2] [nM] | Compound | inhibition [1] [%] | Activity [3] | further results |
| --- | --- | --- | --- | --- |
| 215 | COc1ccccc1NC(=O)c1ccc(N2C(=O)[C@@H]3[C@@H]4CC[C@@H](C4)[C@@H]3C2=O)cc1 | 84 | 8% | – |
| 605 | O=C(Nc1cccc2cccnc12)c1ccc(N2C(=O)C3C(C2=O)[C@H]2CC[C@@H]3O2)cc1 (some centres not stated) | 49 | 2% | – |
| 95 | O=C1[C@@H]2[C@@H]3CC[C@@H](C3)[C@@H]2C(=O)N1[C@H]1CC[C@H](C(=O)Nc2nccc3ccccc23)CC1 | 88 | Dose-dependent effect | Activity ([3]; record 2): 84% |
| 24 | O=C(Nc1cccc2cccnc12)c1ccc(N2C(=O)[C@@H]3[C@@H]4CC[C@@H](C4)[C@@H]3C2=O)cc1 | 93 | Dose-dependent effect | Activity ([3]; record 2): 75% |
| 1180 | CC1[C@H]2CC[C@@H]1[C@@H]1C(=O)N(c3ccc(C(=O)Nc4cccc5cccnc45)cc3)C(=O)[C@@H]12 (some centres not stated) | 76 | – | – |
| 80 | O=C1[C@@H]2[C@@H]3CC[C@@H](C3)[C@@H]2C(=O)N1[C@H]1CC[C@H](C(=O)Nc2ccncc2)CC1 | 84 | 3% | – |
| 590 | CC(=O)c1ccc(NC(=O)[C@H]2CC[C@H](N3C(=O)[C@@H]4[C@@H]5CC[C@@H](C5)[C@@H]4C3=O)CC2)cn1 | 56 | 3% | inhibition [5]: < 20% |
| 55 | O=C1[C@@H]2[C@@H]3CC[C@@H](C3)[C@@H]2C(=O)N1[C@H]1CC[C@H](C(=O)Nc2cncc3ccccc23)CC1 | 89 | Dose-dependent effect | Activity ([3]; record 2): 119% |
| 7 | CC(=O)c1ncccc1NC(=O)[C@H]1CC[C@H](N2C(=O)[C@@H]3[C@@H]4CC[C@@H](C4)[C@@H]3C2=O)CC1 | 79 | 145% | Activity [6]: Active; inhibition [5]: < 20% |
| 412 | O=C(Nc1cccc2cccnc12)c1ccc(N2C(=O)[C@@H]3[C@H](C2=O)[C@@H]2C=C[C@H]3CC2)cc1 | 83 | – | – |
| 190 | CCOc1ccccc1NC(=O)[C@H]1CC[C@H](N2C(=O)[C@@H]3[C@@H]4CC[C@@H](C4)[C@@H]3C2=O)CC1 | 78 | – | – |
| 317 | N#Cc1ccc(NC(=O)c2ccc(N3C(=O)[C@@H]4[C@@H]5CC[C@@H](C5)[C@@H]4C3=O)cc2)cc1 | 70 | 1% | – |
| 37 | COc1cc(Br)ccc1NC(=O)[C@H]1CC[C@H](N2C(=O)[C@@H]3[C@@H]4CC[C@@H](C4)[C@@H]3C2=O)CC1 | 82 | Dose-dependent effect | Activity ([3]; record 2): 20%; inhibition [5]: < 20% |
| 67 | COC(=O)c1ccccc1NC(=O)[C@H]1CC[C@H](N2C(=O)[C@@H]3[C@@H]4CC[C@@H](C4)[C@@H]3C2=O)CC1 | 86 | Dose-dependent effect | Activity ([3]; record 2): 38% |
| 6 | CC(=O)c1ccccc1NC(=O)[C@H]1CC[C@H](N2C(=O)[C@@H]3[C@@H]4CC[C@@H](C4)[C@@H]3C2=O)CC1 | 91 | 78% | Stability [7]: Stable; Activity [6]: Active; inhibition [5]: < 20% |
| 728 | COc1ccc(/C=C2/SC(=S)N(CCCC(=O)O)C2=O)cc1OC | – | – | Activity [4]: Non-toxic; Activity [8]: Active |
| 161 | O=C1[C@@H]2[C@@H]3CC[C@@H](C3)[C@@H]2C(=O)N1[C@H]1CC[C@H](C(=O)Nc2cccc3cnccc23)CC1 | 87 | – | – |
| 152 | O=C1[C@@H]2[C@@H]3CC[C@@H](C3)[C@@H]2C(=O)N1[C@H]1CC[C@H](C(=O)Nc2cncc(O)c2)CC1 | 86 | Dose-dependent effect | Activity ([3]; record 2): 61% |
| 7 | O=C1CCCc2cccc(NC(=O)[C@H]3CC[C@H](N4C(=O)[C@@H]5[C@@H]6CC[C@@H](C6)[C@@H]5C4=O)CC3)c21 | 92 | 176% | Activity [6]: Active; inhibition [5]: < 20% |
| 1590 | O=C(Nc1cccc2ccccc12)c1ccc(N2C(=O)[C@@H]3[C@@H]4CC[C@@H](C4)[C@@H]3C2=O)cc1 | 41 | 8% | – |
| 23 | CC(=O)c1ccccc1NC(=O)[C@H]1CC[C@@H](N2C(=O)[C@@H]3[C@@H]4CC[C@@H](C4)[C@@H]3C2=O)CC1 | 91 | Dose-dependent effect | Activity ([3]; record 2): 72% |
| 314 | O=C(Nc1cccc2cccnc12)c1ccc(N2C(=O)[C@@H]3[C@H]4CC[C@H](CC4)[C@@H]3C2=O)cc1 | 87 | 2% | – |
| 484 | O=C1[C@@H]2[C@@H]3CC[C@@H](C3)[C@@H]2C(=O)N1[C@H]1CC[C@H](C(=O)Nc2ccccc2O)CC1 | 76 | – | – |

— ChEMBL document CHEMBL1955833, “Wnt inhibition correlates with human embryonic stem cell cardiomyogenesis: a structure-activity relationship study based on inhibitors for the Wnt response” (J Med Chem, 2012)
